This is an account of results in ChEMBL document CHEMBL4251566 (Eur J Med Chem, 2018).

Series [1] deals with Ramos. Put plainly: Induction of apoptosis in human Ramos cells assessed as necrotic cells at 5 uM after 72 hrs by Annexin V-FITC/propidium iodide staining based flow cytometry (reference value: 0.7%). The format is functional.
For series [2], the system named is Ramos. Put plainly: Induction of apoptosis in human Ramos cells assessed as total apoptosis rate at 20 uM after 72 hrs by Annexin V-FITC/propidium iodide staining based flow cytometry relative to control.
The subject of series [3] is Ramos. Put plainly: Induction of apoptosis in human Ramos cells assessed as late apoptotic cells at 5 uM after 72 hrs by Annexin V-FITC/propidium iodide staining based flow cytometry (reference value: 0.5%). In kind it is functional.
Series [4] has as its system Raji. Put plainly: Antiproliferative activity against human Raji cells after 72 hrs by CCK-8 assay. In kind it is functional, cell-based. An outline of the steps: (§1)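 CCK-8 viability assay. Cells were seeded at 3000/well in RPMI-1640 with 10% FBS at 37 °C, 5% CO2, for 4 h before treatment. Exposure was 72 h at five concentrations (1.25, 5, 10, 20, 40 µM), each in five replicates. Absorbance was read at 450 nm. IC50 came from dose-response curves, as the mean of at least three separate experiments.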

Series [5] deals with Ramos. Put plainly: Induction of apoptosis in human Ramos cells assessed as necrotic cells at 10 uM after 72 hrs by Annexin V-FITC/propidium iodide staining based flow cytometry (reference value: 0.7%). In kind it is functional.
For series [6], the system named is Ramos. Put plainly: Induction of apoptosis in human Ramos cells assessed as early apoptotic cells at 5 uM after 72 hrs by Annexin V-FITC/propidium iodide staining based flow cytometry (reference value: 0.0%). In kind it is functional.
Series [7] has as its system NAMALVA. Put plainly: Antiproliferative activity against human NAMALWA cells after 72 hrs by CCK-8 assay. In kind it is functional, cell-based. An outline of the steps:
as §1

Series [8] deals with Mus musculus. Put plainly: Toxicity in CB17/SCID mouse xenografted with Ramos cells assessed as change in body weight at 60 mg/kg, po qd for 14 days. In kind it is organism-based. To be noted: in vivo, 336 h. In short, it runs like this: (§2)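 Female CB17/SCID mice, 5–6 weeks old and 20–25 g, received 3×10⁶ Ramos cells in 0.1 mL PBS subcutaneously in the right axilla. From day 3 after implantation, dosing was oral at 30 or 60 mg/kg for 14 days; vehicle controls got oral 25% PEG-400. Tumor volume was A×B²/2 from caliper diameters. Tumor weight was taken at sacrifice, and body weight was tracked. n = 5.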

Series [9] concerns Ramos. Put plainly: Induction of apoptosis in human Ramos cells assessed as early apoptotic cells at 10 uM after 72 hrs by Annexin V-FITC/propidium iodide staining based flow cytometry (reference value: 0.0%). In kind it is functional.
The subject of series [10] is Ramos. Put plainly: Induction of apoptosis in human Ramos cells assessed as early apoptotic cells at 20 uM after 72 hrs by Annexin V-FITC/propidium iodide staining based flow cytometry (reference value: 0.0%). The format is functional.
For series [11], the target named is T1, Tyrosine-protein kinase JAK3 (Homo sapiens, UniProt P52333).
T1 sequence (P52333 whole entry): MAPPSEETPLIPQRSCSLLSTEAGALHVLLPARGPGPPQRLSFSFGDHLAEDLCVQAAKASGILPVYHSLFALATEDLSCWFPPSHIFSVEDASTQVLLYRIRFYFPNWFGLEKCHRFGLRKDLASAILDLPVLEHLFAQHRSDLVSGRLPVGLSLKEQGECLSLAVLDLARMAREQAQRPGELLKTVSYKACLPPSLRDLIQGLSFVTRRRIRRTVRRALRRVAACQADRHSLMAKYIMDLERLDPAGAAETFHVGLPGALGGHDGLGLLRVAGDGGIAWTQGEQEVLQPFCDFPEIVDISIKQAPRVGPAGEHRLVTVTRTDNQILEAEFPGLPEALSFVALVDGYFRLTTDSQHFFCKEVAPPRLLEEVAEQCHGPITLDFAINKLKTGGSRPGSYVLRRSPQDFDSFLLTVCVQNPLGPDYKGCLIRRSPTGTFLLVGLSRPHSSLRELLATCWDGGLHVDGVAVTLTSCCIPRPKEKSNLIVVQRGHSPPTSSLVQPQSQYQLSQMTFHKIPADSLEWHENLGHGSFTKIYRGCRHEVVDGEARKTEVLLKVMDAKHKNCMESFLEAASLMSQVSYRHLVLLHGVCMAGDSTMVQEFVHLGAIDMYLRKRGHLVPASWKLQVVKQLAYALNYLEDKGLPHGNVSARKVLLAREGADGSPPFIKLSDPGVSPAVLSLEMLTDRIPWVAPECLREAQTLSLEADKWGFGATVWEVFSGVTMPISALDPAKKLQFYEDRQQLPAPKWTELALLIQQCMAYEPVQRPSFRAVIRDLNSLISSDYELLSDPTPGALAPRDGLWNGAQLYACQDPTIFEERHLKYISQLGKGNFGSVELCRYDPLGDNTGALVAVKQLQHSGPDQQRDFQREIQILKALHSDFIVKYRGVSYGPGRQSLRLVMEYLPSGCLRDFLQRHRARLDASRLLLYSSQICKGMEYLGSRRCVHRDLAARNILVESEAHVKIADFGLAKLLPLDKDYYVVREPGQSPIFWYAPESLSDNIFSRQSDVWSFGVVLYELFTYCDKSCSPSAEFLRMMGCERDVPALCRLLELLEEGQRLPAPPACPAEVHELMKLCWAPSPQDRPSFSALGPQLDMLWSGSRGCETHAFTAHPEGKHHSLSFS
Put plainly: Inhibition of recombinant N-terminal GST-tagged human JAK3 (781 to end residues) expressed in baculovirus infected Sf9 insect cells using Poly(4:1 Glu,Tyr) peptide substrate incubated for 60 mins by ADP-Glo luminescence assay. An outline of the steps: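 ADP-Glo luminescent kinase assay. The kinase reaction ran 60 min at room temperature in 1× kinase buffer. ADP-Glo reagent was added to stop the reaction and deplete ATP, followed by 40 min at room temperature. Detection reagent then converted ADP to ATP for a luciferase readout, followed by 30 min at room temperature. Luminescence was integrated over 0.5–1 s, and IC50 came from curve fitting.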

Series [12] relates to Ramos. Put plainly: Induction of apoptosis in human Ramos cells assessed as viable cells at 20 uM after 72 hrs by Annexin V-FITC/propidium iodide staining based flow cytometry (reference value: 98.7%). The format is functional. The settings on record: read-out: Activity.
The target in series [13] is Tyrosine-protein kinase BTK (Homo sapiens, UniProt Q06187). Put plainly: Inhibition of BTK phosphorylation in human NAMALWA cells after 48 hrs by immunoblot analysis. In kind it is cell-based. An outline of the steps:
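Namalwa cells were treated with 1, 5 or 10 µM for 48 h. Lysates were cleared at 14,000 g for 15 min at 4 °C, and 50 µg of protein was run on 8–12% SDS-PAGE and transferred to PVDF. Membranes were blocked in 5% milk for 2 h and incubated with primary antibody overnight at 4 °C. Detection was by ECL, with band IOD normalized to β-actin.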

Series [14] deals with Ramos. Put plainly: Induction of apoptosis in human Ramos cells assessed as total apoptosis rate at 5 uM after 72 hrs by Annexin V-FITC/propidium iodide staining based flow cytometry relative to control.
The subject of series [15] is Ramos. Put plainly: Induction of apoptosis in human Ramos cells assessed as necrotic cells at 20 uM after 72 hrs by Annexin V-FITC/propidium iodide staining based flow cytometry (reference value: 0.7%). The format is functional.
For series [16], the system named is Ramos. Put plainly: Antitumor activity against human Ramos cells xenografted in CB17/SCID mouse assessed as tumor growth inhibition at 30 mg/kg, po qd for 14 days. The format is functional. To be noted: 336 h, read-out: TGI. In short, it runs like this: as §2

SMILES strings stand for the structures. Some results are limits rather than exact numbers.

Sequence of Tyrosine-protein kinase BTK (Q06187 whole entry): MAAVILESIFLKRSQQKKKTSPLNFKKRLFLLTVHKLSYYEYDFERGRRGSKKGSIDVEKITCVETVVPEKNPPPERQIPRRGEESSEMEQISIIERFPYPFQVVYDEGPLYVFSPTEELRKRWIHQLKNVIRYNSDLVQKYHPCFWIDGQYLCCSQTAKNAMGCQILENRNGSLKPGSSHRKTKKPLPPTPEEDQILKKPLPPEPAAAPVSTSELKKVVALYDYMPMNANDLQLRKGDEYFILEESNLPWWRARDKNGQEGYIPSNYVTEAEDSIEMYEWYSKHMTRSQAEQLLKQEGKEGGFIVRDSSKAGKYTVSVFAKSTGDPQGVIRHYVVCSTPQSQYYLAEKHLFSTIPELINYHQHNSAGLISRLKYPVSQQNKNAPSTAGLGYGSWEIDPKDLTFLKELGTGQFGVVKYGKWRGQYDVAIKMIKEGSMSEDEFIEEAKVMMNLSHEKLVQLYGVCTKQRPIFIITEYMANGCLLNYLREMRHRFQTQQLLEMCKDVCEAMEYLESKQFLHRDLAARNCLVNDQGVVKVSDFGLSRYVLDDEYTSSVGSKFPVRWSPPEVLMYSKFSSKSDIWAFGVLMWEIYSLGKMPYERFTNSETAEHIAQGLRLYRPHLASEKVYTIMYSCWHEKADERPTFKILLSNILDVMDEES

In the case of `C=CC(=O)Nc1cccc(Nc2nc(Nc3ccc(OCCCN4CCOCC4)cc3)ncc2Cl)c1`, the Activity is 6.6% in [1]; 80.2% in [2]; 8.2% in series [3]; 2.7% in [5]; 50.8% in series [6]; “<= 5%” in series [8]. Moreover, the Activity in series [9] was 67.6%; in series [10] it was 61.6%; in series [14], 59%; in series [15], 3.5%. The results for the 50% inhibitory concentration (IC50) in series [4], in series [7] and in series [11] were 9.32 µM, 8.23 µM and 0.00083 µM, respectively. Moreover, in series [12], the viability at 20 µM came out at 16.3%. Moreover, the inhibition entry in series [13] was “Dose-dependent effect”. Further, in series [16], the inhibition in vivo at 30 mg/kg was 36.6%.

On to `C=CC(=O)Nc1cccc(Nc2nc(Nc3ccc(OCC(=O)N4CCOCC4)c(Cl)c3)ncc2Cl)c1`, for which the Activity in series [1] is given as 0.9%; in series [2], 79.5%; in series [3], 7%; in series [5], 1.1%; in [6], 54.8%; in series [8] it was “<= 5%”. Moreover, the Activity in [9] was found to be 59%; in series [10], 65.1%; in [14], 61.8%; in series [15], 0.4%. Further, the concentration for half-maximal inhibition (IC50) in series [4] was 8.89 µM; in series [7], 6.45 µM; in [11] it was 0.00834 µM. Also, the viability at 20 µM in [12] amounted to 20.1%. Also, the inhibition result in series [13] is “Dose-dependent effect”. The inhibition in vivo at 30 mg/kg in [16] was 24.4%.
